Measurements: ChEMBL document CHEMBL2146466, “Evaluation of dimerization-inhibitory activities of cyclic peptides containing a β-hairpin loop sequence of the EGF receptor” (2012)
Calls of active or inactive are those of the source. The calls are words filed in the database; no cut-off is given here. Where a SMILES comes first, the peptide text is derived from it.

Assays:
A-431 = assay: Antiproliferative activity against human A431 cells at 10 uM after 3 days by WST-8 assay; assay type: functional; conditions: A-431, 72 h
Procedure, shortened: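 A431 cells in DMEM with 10% FBS were seeded at 5×10^3 cells/well and grown 24 h at 37 °C, 5% CO₂. Peptide at 10 µM, or distilled water as the 100% growth control, was added and cells were re-incubated 24 h for three consecutive days. WST-8 was then added for 90 min and absorbance read at 450 nm (reference 655 nm). Six replicate wells, three independent repeats; mean ± SD.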

[1] = biological target: Epidermal growth factor receptor (Homo sapiens) (UniProt P00533); assay: Inhibition of human recombinant EGF receptor autophosphorylation expressed in A431 cells at 10 uM after 5 mins by immunoblotting analysis; assay type: cell-based; conditions: A-431
Procedure, shortened: (§1)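 A431 cells were seeded at 1×10^4/well, grown 4 days, then starved 24 h in serum-free medium with 1 mg/mL BSA. Cells were given peptide or PBS for 1 h at 37 °C, then 100 ng/mL human EGF for 5 min. Lysates in NP-40 buffer were diluted to 500 µg/mL protein and run on SDS-PAGE. Blots were probed with anti-EGFR pY1068, then stripped and re-probed for total EGFR. Mean of two independent experiments in duplicate.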

[2] = biological target: Epidermal growth factor receptor (Homo sapiens) (UniProt P00533); assay: Human recombinant EGF receptor dimer amount expressed in A431 cells at 10 uM after 10 mins by immunoblotting analysis relative to control; conditions: A-431
[3] = biological target: Epidermal growth factor receptor (Homo sapiens) (UniProt P00533); assay: Inhibition of human recombinant EGF receptor autophosphorylation expressed in A431 cells at 1 nM after 5 mins by immunoblotting analysis; assay type: cell-based; conditions: A-431; procedure, shortened: as §1
[4] = biological target: Epidermal growth factor receptor (Homo sapiens) (UniProt P00533); assay: Inhibition of human recombinant EGF receptor dimerization expressed in A431 cells at 10 uM after 10 mins by immunoblotting analysis relative to CYNPTTYQMC; assay type: cell-based; conditions: A-431
[5] = biological target: Epidermal growth factor receptor (Homo sapiens) (UniProt P00533); assay: Inhibition of human recombinant EGF receptor dimerization expressed in A431 cells at 10 uM after 10 mins by immunoblotting analysis relative to control; assay type: cell-based; conditions: A-431
Procedure, shortened: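 Confluent A431 cells were solubilized in 20 mM HEPES pH 7.4 with 1% Triton X-100, 10% glycerol, 1 mM EGTA and 1 mM PMSF, and the extract was spun at 250,000×g. Supernatant at 2 µg/µL protein was pre-treated 60 min with 10 µM peptide, then given 0.21 µM human EGF for 10 min. Cross-linking was with 1 mM BS³ for 10 min, quenched with glycine. Dimer and monomer were resolved by SDS-PAGE and anti-EGFR immunoblot, with ECL quantification. Dimer without peptide was set to 1.0; mean ± SD of at least three experiments in duplicate.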

Chain of Epidermal growth factor receptor (Homo sapiens) (P00533 whole entry): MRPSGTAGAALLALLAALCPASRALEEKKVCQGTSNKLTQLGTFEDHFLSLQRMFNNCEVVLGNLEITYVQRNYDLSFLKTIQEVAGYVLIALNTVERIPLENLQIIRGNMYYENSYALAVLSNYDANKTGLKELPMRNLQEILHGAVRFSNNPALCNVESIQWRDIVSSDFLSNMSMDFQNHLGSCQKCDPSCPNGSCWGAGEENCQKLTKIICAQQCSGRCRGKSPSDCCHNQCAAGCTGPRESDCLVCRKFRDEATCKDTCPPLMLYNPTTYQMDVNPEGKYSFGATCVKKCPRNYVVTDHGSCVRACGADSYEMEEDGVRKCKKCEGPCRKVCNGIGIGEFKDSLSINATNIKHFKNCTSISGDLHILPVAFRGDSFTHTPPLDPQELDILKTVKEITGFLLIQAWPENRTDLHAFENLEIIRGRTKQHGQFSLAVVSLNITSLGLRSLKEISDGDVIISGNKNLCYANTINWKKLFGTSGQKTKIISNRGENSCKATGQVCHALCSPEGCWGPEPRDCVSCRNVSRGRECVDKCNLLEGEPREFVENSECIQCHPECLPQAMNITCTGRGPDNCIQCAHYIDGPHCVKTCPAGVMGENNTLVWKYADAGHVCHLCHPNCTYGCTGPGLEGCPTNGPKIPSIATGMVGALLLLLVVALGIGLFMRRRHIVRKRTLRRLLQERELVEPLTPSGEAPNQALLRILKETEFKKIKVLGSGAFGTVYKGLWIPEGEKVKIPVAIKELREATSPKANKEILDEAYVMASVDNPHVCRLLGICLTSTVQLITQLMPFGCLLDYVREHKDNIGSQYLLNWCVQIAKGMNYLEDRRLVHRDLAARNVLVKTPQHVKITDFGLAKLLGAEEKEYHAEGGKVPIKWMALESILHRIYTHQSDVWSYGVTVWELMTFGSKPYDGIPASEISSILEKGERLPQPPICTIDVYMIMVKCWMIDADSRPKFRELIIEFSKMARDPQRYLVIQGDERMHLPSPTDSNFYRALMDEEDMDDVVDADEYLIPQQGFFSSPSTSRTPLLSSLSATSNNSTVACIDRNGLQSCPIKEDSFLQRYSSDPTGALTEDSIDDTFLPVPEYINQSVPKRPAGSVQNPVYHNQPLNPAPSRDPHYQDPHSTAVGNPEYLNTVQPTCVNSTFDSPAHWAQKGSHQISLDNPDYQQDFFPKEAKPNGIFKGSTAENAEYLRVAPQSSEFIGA

Compound	inhibition [1]	residual activity [2] [%]	inhibition [3] [%]	inhibition [4] [%]	inhibition [5]	cell proliferation (% of vehicle) at 10 µM (A-431) [%]
H-LVYNKLTFQLEPNPHTK-OH	–	–	–	–	–	95
CSCC[C@@H]1NC(=O)[C@H](CCC(N)=O)NC(=O)[C@H](Cc2ccc(O)cc2)NC(=O)[C@@H]2CSSC[C@H](NC(=O)[C@H](Cc3ccc(O)cc3)NC(=O)[C@@H](N)CSSC[C@@H](C(=O)O)NC1=O)C(=O)N1CCC[C@H]1C(=O)N[C@@H]([C@@H](C)O)C(=O)N2 (HELM PEPTIDE1{C.Y.C.P.T.C.Y.Q.M.C}$PEPTIDE1,PEPTIDE1,1:R3-10:R3|PEPTIDE1,PEPTIDE1,3:R3-6:R3$$$V2.0)	–	83	–	65	–	–
CSCC[C@H](NC(=O)[C@H](CCC(N)=O)NC(=O)[C@H](Cc1ccc(O)cc1)NC(=O)[C@@H]1CSSC[C@H](NC(=O)[C@H](Cc2ccc(O)cc2)NC(=O)[C@@H](N)CC(C)C)C(=O)N2CCC[C@H]2C(=O)N[C@@H]([C@@H](C)O)C(=O)N1)C(=O)N[C@@H](CC(=O)O)C(=O)O (HELM PEPTIDE1{L.Y.C.P.T.C.Y.Q.M.D}$PEPTIDE1,PEPTIDE1,3:R3-6:R3$$$V2.0)	–	90	–	32	–	–

The next lines start with results.

inhibition [1]	residual activity [2] [%]	inhibition [3] [%]	inhibition [4] [%]	inhibition [5]	Compound	cell proliferation (% of vehicle) at 10 µM (A-431) [%]
Active	69	–	–	–	CSCC[C@@H]1NC(=O)[C@H](CCC(N)=O)NC(=O)[C@H](Cc2ccc(O)cc2)NC(=O)[C@H]([C@@H](C)O)NC(=O)[C@H]([C@@H](C)O)NC(=O)[C@@H]2CCCN2C(=O)[C@H](CC(N)=O)NC(=O)[C@H](Cc2ccc(O)cc2)NC(=O)[C@@H](N)CSSC[C@@H](C(=O)O)NC1=O	84
70%	68	45	–	–	CSCC[C@H]1NC(=O)[C@H](N)CSSC[C@H](C(=O)O)NC(=O)[C@@H](Cc2ccc(O)cc2)NC(=O)[C@@H](CC(N)=O)NC(=O)[C@H]2CCCN2C(=O)[C@@H]([C@H](C)O)NC(=O)[C@@H]([C@H](C)O)NC(=O)[C@@H](Cc2ccc(O)cc2)NC(=O)[C@@H](CCC(N)=O)NC1=O	81
–	–	–	–	Active	CSCC[C@@H]1NC(=O)[C@H](CCC(N)=O)NC(=O)[C@H](Cc2ccc(O)cc2)NC(=O)[C@H]([C@@H](C)O)NC(=O)[C@H]([C@@H](C)O)NC(=O)[C@@H]2CCCN2C(=O)[C@H](CC(N)=O)NC(=O)[C@H](Cc2ccc(O)cc2)NC(=O)[C@H](CC(C)C)NC(=O)[C@H](CCSC)NC(=O)[C@H](CC(C)C)NC(=O)[C@@H](N)CSSC[C@@H](C(=O)O)NC(=O)[C@H](CCC(=O)O)NC(=O)[C@@H]2CCCN2C(=O)[C@H](C(C)C)NC(=O)[C@H](CC(=O)O)NC1=O (HELM PEPTIDE1{C.L.M.L.Y.N.P.T.T.Y.Q.M.D.V.P.E.C}$PEPTIDE1,PEPTIDE1,1:R3-17:R3$$$V2.0)	–
